Results as given in publication PMC6586034 (Clinical Pharmacology in Drug Development, 2018).
Entries after “also recorded” stand apart in the source; their conditions may differ. Where two headings read alike, the source gives them in different places. Values belong to the compound of their own block, whether it stands above or below them.

Experiments:
[1] = test system: URAT1; conditions: cited from earlier work; for URAT1 activity: metabolites of verinurad
[2] = human; cited from earlier work
[3] = Safety/tolerability; format: in vivo, human; conditions: for Subjects with an increase from baseline in serum creatinine (sCr): none had sCr ≥1.5 × baseline; for Tolerability: multiple once-daily oral doses, alone or in combination, healthy adult males
[4] = test system: uric acid; assay: Urinary uric acid pharmacodynamics; format: in vivo, human; conditions: arithmetic mean (95%CI); for AeUR, % Change From baseline / CLUR, % Change From baseline / FEUA, % Change From baseline: day 7 of treatment vs day −1
[5] = test system: serum urate (sUA); assay: Serum urate pharmacodynamics; format: in vivo, human; conditions: for Change in sUA at 24 hours: steady state, 24 hours postdose
Summary of the method: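 Healthy men were dosed orally once daily, each drug alone for 7 days, and serum was sampled predose to 24 h postdose on days 1, 7, 14 and 21. A central laboratory assayed serum urate. Baseline was the mean of all day −1 values. Maximum percentage change from baseline was taken per subject and averaged per group. A mixed-effects model used treatment as fixed effect, baseline as covariate and subject as random effect.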

[6] = format: in vivo, human; conditions: febuxostat 80 mg + verinurad 2.5 mg
[7] = test system: major CYPs; conditions: ref Ardea Biosciences, Inc., data on file; cited from earlier work
[8] = format: in vivo, human
Summary of the method: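 Urine was collected as total catch over 0–6, 6–12 and 12–24 h postdose on days 7 (alone), 14 (combination) and 21, under once-daily oral dosing in healthy men. Verinurad was measured by LC/MS/MS, linear 2.00–1000 ng/mL. Ae0-24, fe0-24 and CLR0-24 were derived. Log-transformed parameters were compared as geometric mean ratios with 90% CI using a mixed-effects model (treatment fixed, subject random).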

[9] = format: in vivo, human; conditions: for Tmax: male, human, plasma, po
Summary of the method: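 Healthy men (18–65 y, sUA ≥4.5 mg/dL) took oral doses once daily, about 30–35 min after a moderate-fat breakfast. […] Plasma was sampled predose to 24 h on days 7, 14 and 21. Acetonitrile precipitation with deuterated internal standard, then LC/MS/MS (LLOQ 0.100 ng/mL). Log GMRs (90% CI) for single agent vs day 14 came from a mixed-effects model.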

[10] = febuxostat 40 mg once daily alone
[11] = febuxostat 80 mg once daily alone
[12] = VERU 2.5 mg once daily, Day 7 of Treatment (0 to 24 Hours)
[13] = VERU 2.5 mg + FBX 80 mg once daily oral, day 14, geometric mean
[14] = VERU 2.5 mg + FBX 80 mg once daily oral, day 14, mean (SD)
[15] = VERU 2.5 mg once daily oral alone, day 7 or 21, geometric mean
[16] = VERU 2.5 mg once daily oral alone, day 7 or 21, mean (SD)
[17] = VERU 10 mg + FBX 40 mg once daily oral, day 14, geometric mean
[18] = VERU 10 mg + FBX 40 mg once daily oral, day 14, mean (SD)
[19] = VERU 10 mg once daily oral alone, day 7 or 21, geometric mean
[20] = VERU 10 mg once daily oral alone, day 7 or 21, mean (SD)
[21] = verinurad 2.5 mg combined with febuxostat 80 mg vs alone
[22] = verinurad 2.5 mg once daily alone
[23] = verinurad 10 mg once daily alone

SMILES: CC(C)(Sc1ccncc1-c1ccc(C#N)c2ccccc12)C(=O)OC1OC(C(=O)O)C(O)C(O)C1O (stereo not shown) [M1]
URAT1 activity [1]: devoid of URAT1 activity | Circulating level in blood relative to verinurad [2]: equimolar to verinurad

SMILES: CC(C)(Sc1cc[n+]([O-])cc1-c1ccc(C#N)c2ccccc12)C(=O)OC1OC(C(=O)O)C(O)C(O)C1O (stereo not shown) [M8]
URAT1 activity [1]: devoid of URAT1 activity | Circulating level in blood relative to verinurad [2]: equimolar to verinurad

Effect on Tmax of febuxostat [6]: remained unchanged
SMILES: Cc1nc(-c2ccc(OCC(C)C)c(C#N)c2)sc1C(=O)O [febuxostat, Febuxostat, reference compound]
Subjects with an increase from baseline in serum creatinine (sCr) ([3]; febuxostat 40 mg): 1 subjects | Subjects with an increase from baseline in serum creatinine (sCr) ([3]; febuxostat 80 mg): 2 subjects | Tolerability [3]: generally well tolerated | AeUR, % Change From baseline ([4]; FBX 40 mg once daily): −64.1% | CLUR, % Change From baseline ([4]; FBX 40 mg once daily): −34.4 (−45.3 to −23.5) % | FEUA, % Change From baseline ([4]; FBX 40 mg once daily): −24.5% | AeUR, % Change From baseline ([4]; FBX 80 mg once daily): −72.4% | CLUR, % Change From baseline ([4]; FBX 80 mg once daily): −42.0 (−50.8 to −33.2) % | FEUA, % Change From baseline ([4]; FBX 80 mg once daily): −35.2% | Maximal reduction in serum urate [5, 10]: 49% | Mean maximal change from baseline in sUA at steady state [5, 10]: −49.1% | Change in sUA at 24 hours [5, 10]: −36.9% | Maximal reduction in serum urate [5, 11]: 57% | Mean maximal change from baseline in sUA at steady state [5, 11]: −57.5% | Change in sUA at 24 hours [5, 11]: −45.4%

Ae0-24 of verinurad (excreted unchanged in urine) [8, 13]: 30.0 [21.6‐41.6] μg | CLR0-24 of verinurad [8, 13]: 14.4 mL/min | fe0-24 of verinurad [8, 13]: 1.20% | Ae0-24 of verinurad (excreted unchanged in urine) ([8]; VERU 2.5 mg + FBX 80 mg once daily oral, day 14, geometric mean, listed as VERU): 30.0 µg | Ae0-24 of verinurad (excreted unchanged in urine) [8, 14]: 32.3 (12.2) μg | CLR0-24 of verinurad [8, 14]: 15.4 (5.97) mL/min | fe0-24 of verinurad [8, 14]: 1.29 (0.490) % | Ae0-24 of verinurad (excreted unchanged in urine) [8, 15]: 21.2 [14.8‐30.5] μg | CLR0-24 of verinurad [8, 15]: 13.6 mL/min | fe0-24 of verinurad [8, 15]: 0.849% | Ae0-24 of verinurad (excreted unchanged in urine) ([8]; VERU 2.5 mg once daily oral alone, day 7 or 21, geometric mean, listed as VERU): 21.2 µg | Ae0-24 of verinurad (excreted unchanged in urine) [8, 16]: 23.3 (10.1) μg | CLR0-24 of verinurad [8, 16]: 15.1 (7.29) mL/min | fe0-24 of verinurad [8, 16]: 0.932 (0.405) % | Ae0-24 of verinurad (excreted unchanged in urine) [8, 17]: 97.6 µg | CLR0-24 of verinurad [8, 17]: 15.2 mL/min | fe0-24 of verinurad [8, 17]: 0.976% | Ae0-24 of verinurad (excreted unchanged in urine) [8, 18]: 106 (44.2) μg | CLR0-24 of verinurad [8, 18]: 16.2 (5.43) mL/min | fe0-24 of verinurad [8, 18]: 1.06 (0.442) % | Ae0-24 of verinurad (excreted unchanged in urine) [8, 19]: 86.8 µg | CLR0-24 of verinurad [8, 19]: 12.4 mL/min | fe0-24 of verinurad [8, 19]: 0.868% | Ae0-24 of verinurad (excreted unchanged in urine) [8, 20]: 97.2 (49.7) μg | CLR0-24 of verinurad [8, 20]: 13.6 (5.04) mL/min | fe0-24 of verinurad [8, 20]: 0.972 (0.497) % | Increase in Ae0-24 of verinurad ([8]; verinurad 2.5 mg in the presence of febuxostat 80 mg vs alone): 41% | Tmax ([9]; 2.5 mg): 4 h | Tmax ([9]; 10 mg): 2.75 h | Increase in AUC0-24 of verinurad [9, 21]: 33% | Increase in Cmax of verinurad [9, 21]: 25% | Effect on Tmax of verinurad ([9]; verinurad 2.5 mg in the presence of febuxostat 80 mg): remained unchanged
SMILES: CC(C)(Sc1ccncc1-c1ccc(C#N)c2ccccc12)C(=O)O [verinurad, Verinurad]
Inhibition of the major CYPs [7]: does not inhibit | Potency in inhibiting URAT1 [1]: high potency | Tolerability [3]: generally well tolerated | Subjects with an increase from baseline in serum creatinine (sCr) ([3]; verinurad 2.5 mg): 3 subjects | Subjects with mild headache (only AE considered possibly related to verinurad) ([3]; verinurad 10 mg-alone group, resolved without treatment): 1 subject | Subjects with an increase from baseline in serum creatinine (sCr) ([3]; verinurad 10 mg): 2 subjects | AeUR (amount of uric acid recovered in urine) [4, 12]: 620 (485 to 755) mg | FEUA (fractional excretion of uric acid) [4, 12]: 7.55 (6.83 to 8.26) % | AeUR, % Change From baseline ([4]; VERU 2.5 mg once daily): −21.0% | CLUR, % Change From baseline ([4]; VERU 2.5 mg once daily): 10.7 (−7.92 to 29.3) % | FEUA, % Change From baseline ([4]; VERU 2.5 mg once daily): 17.2% | AeUR, % Change From baseline ([4]; VERU 10 mg once daily): −17.0% | CLUR, % Change From baseline ([4]; VERU 10 mg once daily): 65.8 (14.2, 117) % | FEUA, % Change From baseline ([4]; VERU 10 mg once daily): 105% | Effect of febuxostat 40 mg on plasma exposure / PK parameters of verinurad 10 mg ([9]; once-daily co-administration, healthy males): no effect; also recorded: unaffected; also recorded: not influenced | Maximal reduction in serum urate [5, 22]: 38% | Mean maximal change from baseline in sUA at steady state [5, 22]: −37.8% | Change in sUA at 24 hours [5, 22]: −19.9% | Maximal reduction in serum urate [5, 23]: 56% | Mean maximal change from baseline in sUA at steady state [5, 23]: −56.3% | Change in sUA at 24 hours [5, 23]: −38.0%
